The test system of assay [1] is WT and GFP-transduced Hela cells. The assay can be described thus: 3H-L-tryptophan uptake by IDO negative Hela cells. It is filed as cell-based, human. To be noted: for effect of excess unlabelled amino acid on 3H-tryptophan uptake: IDO negative Hela cells, high concentration (5mM glycine, histidine, glutamine). The method, boiled down:
(§1)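 HeLa cells were used untreated, GFP-transduced, human-IDO lentivirus-transduced, or given 1000 U/ml IFNγ for 48 h, and assayed at 90-100% confluence. Preincubated 20-30 min in PBS or choline buffer (pH 7.4). 3H-L-tryptophan was added at 50 pmol/ml, with initial-rate uptake over 3 min at 37°C. Stopped with 20mM L-lysine in ice-cold PBS, then NaOH/SDS lysis and scintillation counting. Competitors: BCH, D/L-Met, 5mM histidine, glycine or glutamine, and titrations. Triplicates, normalized; Student's t-test.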

Assay [2] has as its system IDO induced tryptophan transporter. It is filed as cell-based, human. To be noted: for effect on tryptophan uptake in the presence of 2.5mM glutamine: IDO positive Hela cells, L-tryptophan at 2mM. The method, boiled down: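 IFN-γ-treated or human IDO-lentivirus-transduced Hela cells are grown 48h to 90-100% confluence, washed, then preincubated 20-30 min in PBS or choline buffer (pH 7.4). Add 3H-L-tryptophan at 50pmol/ml with competing amino acid and take uptake at 37°C under initial-rate conditions over 3 min. Stop with 20mM L-lysine in ice-cold PBS, lyse in 1% NaOH/0.1% SDS, and count by liquid scintillation.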

In another assay the test system is histidine uptake. The assay can be described thus: 14C-histidine uptake. It counts as cell-based. To be noted: data not shown.
Assay [3] relates to IDO-lentivirus transduced or IFN-γ treated Hela cells. Kind of assay: 3H-L-tryptophan uptake by IDO positive Hela cells. It counts as cell-based, human. Particulars: for effect of excess unlabelled amino acid on 3H-tryptophan uptake: high concentration (5mM glycine, histidine, glutamine); for Ki: read-out: Ki for 3H-tryptophan uptake. The method, boiled down: as §1
Assay [4] concerns EG7 WT and GFP-transduced cells. The assay can be described thus: 3H-L-tryptophan uptake by IDO negative EG7 cells. It counts as cell-based, mouse. An outline of the steps: (§2)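 EG7 mouse T lymphoma cells: wild-type, GFP-only lentivirus controls, or an IDO/GFP lentivirus-transduced clone. Cultured 48 h, washed, then held 20-30 min in PBS or sodium-free choline buffer (pH 7.4). 3H-L-tryptophan was added at 50 pmol/ml and incubated a fixed time at 37°C. Uptake was stopped by spinning cells through oil. Competitors: BCH, D- or L-Met titrations, glutamine. Duplicate samples. Ki fitted assuming one or two transport systems.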

Assay [5] concerns IDO-transduced (C7) EG7 cells. The assay can be described thus: 3H-L-tryptophan uptake by IDO positive EG7 cells. It counts as cell-based, mouse. To be noted: for tryptophan uptake maintained: 0.05mM, EG7-C7 cells, absence of BCH; for fold lower affinity of the additional transporter versus the first transporter: IDO positive C7 cells, equation based on two independent systems; for effect on tryptophan uptake, inhibitor alone: IDO positive cells. An outline of the steps: as §2

A further assay relates to activated human T cells. The assay can be described thus: Tryptophan uptake by activated human T cells. It counts as cell-based. To be noted: preliminary data, not shown.
The mark [6] stands for this setting: WT and GFP-transduced Hela cells.

The values that follow come from paper PMC3512081 (Journal of immunology (Baltimore, Md. : 1950), 2011).

Several values for one entry are separate records, joined by “and”; a condition that tells them apart may be missing. Equal entries are not always repeated. Where two headings read alike, the source gives them in different places.

With `N[C@@H](Cc1c[nH]c2ccccc12)C(=O)O` [tryptophan, L-tryptophan], the “effect of excess unlabelled amino acid on 3H-tryptophan uptake” value (shortened to “effect of excess unlabelled amino acid”) in assay [1] and in assay [3] (IDO positive Hela cells) was “effectively competed” each time. Moreover, in assay [2], the “effect on tryptophan uptake in the presence of 2.5mM glutamine” value (shortened to “effect … of 2.5mM glutamine”) is reported as “reduced to baseline”. Besides, in assay [2] (read-out: Ki of the induced glutamine-resistant 3H-tryptophan transport, IDO positive tumor cells, 2.5mM glutamine), the Ki was 2.3 to 4.2 µM and 3 µM. The “effect on uptake of 14C-histidine” value in the assay with histidine uptake is listed as “inhibited”. Moreover, in assay [3] (Hela cells, IDO positive versus IDO negative), the “calculated Ki compared between cell types” value is recorded as “almost identical”.
With `CSCC[C@@H](N)C(=O)O` [D-Met, D-Methionine], the “effect on 3H-tryptophan uptake” value in assay [1] (setting [6]) is “strongly inhibited”. Also, the “inhibition of tryptophan uptake” value in assay [4] (0.05mM, WT and GFP-expressing EG7 cells, absence of BCH) is “over 80%”. In assay [5], the tryptophan uptake maintained result is given as “greater than 40%” and the “fold lower affinity of the additional transporter versus the first transporter” value was 10 fold. Moreover, the “fold higher Ki in IDO positive cells than IDO negative cells” value in assay [5] (EG7 cells, single uptake system calculation) was “approximately 10 fold”. Moreover, in assay [5] (read-out: Ki calculated based on a single tryptophan uptake system, IDO positive EG7 cells), the Ki was 100 to 300 µM.
Consider `N[C@@H](Cc1c[nH]cn1)C(=O)O` [histidine], for which the “effect of excess unlabelled amino acid” value in assay [1] is “completely inhibited”; in assay [3] (IDO positive Hela cells), “a proportion of the tryptophan uptake was retained”. In the assay with histidine uptake, the “effect on uptake of 14C-histidine” value was “inhibited”. Further, the “fold increase in Ki for IDO positive cells compared with IDO negative controls” value in assay [3] (Hela cells) is listed as 10 fold.
As for `CSCC[C@H](N)C(=O)O` [L-Met, L-methionine], in assay [1] (setting [6]), the “effect on 3H-tryptophan uptake” value is “strongly inhibited”. In addition, the inhibition at 50 µM in assay [4] (Mus musculus, EG7, read-out: inhibition of tryptophan uptake) was greater than 80%. Further, in assay [5], the tryptophan uptake maintained result is “greater than 40%” and the “fold lower affinity of the additional transporter versus the first transporter” value is listed as 10 fold.
With `NCC(=O)O` [glycine], the “effect of excess unlabelled amino acid” value in assay [1] and in assay [3] (IDO positive Hela cells) was “no effect” in each case.
Turning to `N[C@@H](Cc1ccc(O)c(O)c1)C(=O)O` [L-Dopa, L-3,4-dihydroxyphenylalanine], the “effect … of 2.5mM glutamine” value in assay [2] is “inhibited”.
Consider `N[C@H](Cc1c[nH]c2ccccc12)C(=O)O` [D-tryptophan], for which the “effect … of 2.5mM glutamine” value in assay [2] is “minimal inhibition”.
`NC1(C(=O)O)CC2CCC1C2` (stereo not drawn) [BCH, 2-aminobicyclo-(2,2,1)-heptane-2-carboxylic acid]: the “effect on 3H-tryptophan uptake” value in assay [1] (setting [6]) is “strongly inhibited”. For the same compound, the inhibition constant Ki is 12 µM in assay [1] (read-out: Ki for 3H-tryptophan uptake, control Hela cells); roughly 300 µM in assay [3] (IDO transduced Hela cells); roughly 600 µM in assay [3] (IFN-γ treated Hela cells). Further, the “effect on transporter-mediated 3H-L-tryptophan uptake” value in assay [4] (high concentrations, EG7-WT and GFP cells, sodium-free) is on record as “completely abolished”; in assay [5] (high concentrations, IDO positive EG7 cells, sodium-free) it was “completely abolished”. Moreover, in assay [2], the “effect … of 2.5mM glutamine” value is on record as “no additional inhibition”.
Regarding `CNC(C)(C)C(=O)O` [MeAIB, methyl-aminoisobutyric acid], the “effect on tryptophan uptake, inhibitor alone” value in assay [5] (data not shown) is “minimal effect”.
In the case of `NC(=O)CC[C@H](N)C(=O)O` [glutamine], the entries for the “effect of excess unlabelled amino acid” value in assay [1] and in assay [3] (IDO positive Hela cells) were “completely inhibited” and “a proportion of the tryptophan uptake was retained”, respectively. The “effect of glutamine alone on tryptophan uptake” value in assay [1] (setting [6]) is “completely abolished”. The “tryptophan uptake in the presence of glutamine” value in assay [4] (WT and GFP-transduced EG7 cells, data not shown) is listed as “inhibited”; in assay [5] (murine EG7-IDO positive cells, data not shown), “resistant to inhibition”. The “effect on uptake of 14C-histidine” value with histidine uptake is recorded as “inhibited”. Further, the “sensitivity of tryptophan uptake to inhibition” value with activated human T cells is on record as “highly sensitive to inhibition”. For the same compound, the tryptophan uptake maintained entry in assay [3] (5mM, IDO positive Hela cells) is reported as “over 50%”. The “fold increase in Ki for IDO positive cells compared with IDO negative controls” value in assay [3] (Hela cells) is on record as 10 fold.
For the compound `N[C@@H](Cc1ccc(O)cc1)C(=O)O` [tyrosine], in assay [2], the “effect … of 2.5mM glutamine” value is “little additional effect”.
With `CCN1C(=O)C=CC1=O` [NEM, N-ethyl maleimide], the “effect on tryptophan uptake, inhibitor alone” value in assay [5] (data not shown) was “minimal effect”.
Turning to `N[C@@H](Cc1ccccc1)C(=O)O` [phenylalanine], in assay [2], the “effect … of 2.5mM glutamine” value was “inhibited”. The “inhibition of tryptophan uptake in the presence of glutamine” value in assay [2] (IFN-γ-treated and IDO transduced Hela cells, 2.5mM glutamine) is “over 50%”.
